Measurements reported in ChEMBL document CHEMBL1134407, “Novel seco cyclopropa[c]pyrrolo[3,2-e]indole bisalkylators bearing a 3,3'-arylenebisacryloyl group as a linker” (J Med Chem, 2001).
≈ marks a conversion by molar mass, not a printed value.

How the values were obtained:
Mus musculus [1] = species on record: Mus musculus; assay: Ratio between maximum dose within 10% body weight loss to tumor growth inhibition; assay type: functional
HeLa = assay: Inhibitory activity against HeLaS3 human uterine cervix carcinoma cells; assay type: functional, cell-based
In short: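 HeLaS3 human uterine cervix carcinoma cells were exposed to the drug. The value is the drug concentration that inhibits cell growth by 50%.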

Mus musculus [2] = species on record: Mus musculus; assay: Percentage change in body weight; assay type: functional
Mus musculus [3] = species on record: Mus musculus; assay: Percentage tumor growth inhibition as compared with the untreated group; assay type: functional; design: concentration or dose not given beside the values
Homo sapiens [4] = assay: Antitumor activity against human colon CX-1 tumor Xenografts in Athymic mice at a dose of 7.81 micro g/kg; assay type: functional
In short: (§1)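 Athymic mice bearing human colon CX-1 tumour xenografts. Dose given in µg/kg. Read-out is percent tumour growth inhibition (TGI) relative to the untreated group.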

PC-3 = assay: Cytotoxicity against human cancer cell lines PC-3 of lung; assay type: functional, cell-based
SBC-3 = assay: Cytotoxicity against human cancer cell lines SBC-3 of lung; assay type: functional, cell-based
ZR-75-1 = assay: Cytotoxicity against human cancer cell lines ZR-75-1 of breast.; assay type: functional, cell-based
DLD-1 = assay: Cytotoxicity against human cancer cell lines DLD-1 of colon.; assay type: functional, cell-based
Homo sapiens [5] = assay: Antitumor activity against human colon CX-1 tumor Xenografts in Athymic mice at a dose of 3.91 micro g/kg; assay type: functional
In short: (§2)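 Athymic mice carried implanted human colon CX-1 tumor xenografts. Each line gives the dose in μg/kg. Read-out is percentage tumor growth inhibition relative to the untreated group.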

[6] = tested on: KATO III stomach cancer cell line; assay: Cytotoxicity against human cancer cell lines KATO III (gastric); assay type: functional, cell-based
[7] = Cytotoxicity against human cancer cell lines SBC-3 /ADR of lung (adriamycin resistant); assay type: functional, cell-based
A2780 = assay: Cytotoxicity against human cancer cell lines A2780 (ovarian); assay type: functional, cell-based
Homo sapiens [8] = assay: Antitumor activity against human colon CX-1 tumor Xenografts in Athymic mice at a dose of 15.6 micro g/kg; assay type: functional; in short: as §1
Homo sapiens [9] = assay: Antitumor activity against human colon CX-1 tumor Xenografts in Athymic mice at a dose of 9180 micro g/kg; assay type: functional; in short: as §2
[10] = Homo sapiens, HeLa, read-out: IC50

SMILES	Ratio (Mus musculus [1])	IC50 (HeLa; [10]) [ng/mL]	Body weight change (Mus musculus [2]) [%]	Inhibition (Mus musculus [3]) [%]	also measured
COC(=O)c1c(C(F)(F)F)[nH]c2c(O)cc3c(c12)[C@H](CCl)CN3C(=O)/C=C/c1ccc(/C=C/C(=O)N2C[C@@H](CCl)c3c2cc(O)c2[nH]c(C(F)(F)F)c(C(=O)OC)c32)c2ccccc12	7.4	0.011 (≈ 0.0118 nM)	3	85	
COC(=O)c1c(C(F)(F)F)[nH]c2c(O)cc3c(c12)[C@H](CCl)CN3C(=O)/C=C/c1ccc(-c2ccc(-c3ccc(/C=C/C(=O)N4C[C@@H](CCl)c5c4cc(O)c4[nH]c(C(F)(F)F)c(C(=O)OC)c54)cc3)cc2)cc1		48.3 (≈ 46.8 nM)	-11	84	
COC(=O)c1c(C(F)(F)F)[nH]c2c(O)cc3c(c12)[C@H](CCl)CN3C(=O)/C=C/c1ccc(/C=C/C(=O)N2C[C@@H](CCl)c3c2cc(O)c2[nH]c(C(F)(F)F)c(C(=O)OC)c32)c2c(OC)ccc(OC)c12		0.00934 (≈ 0.00944 nM)			
COC(=O)c1c(C(F)(F)F)[nH]c2c(O)cc3c(c12)[C@H](CCl)CN3C(=O)/C=C/c1ccc(/C=C/C(=O)N2C[C@@H](CCl)c3c2cc(O)c2[nH]c(C(F)(F)F)c(C(=O)OC)c32)cc1	30.7		-5	89	Inhibition (Homo sapiens [4]): 83%; IC50 (PC-3): 0.148 ng/mL (≈ 0.168 nM); IC50 (SBC-3; sbc-3): 0.00122 ng/mL (≈ 0.00139 nM); IC50 (HeLa; hela): 0.00274 ng/mL (≈ 0.00312 nM); IC50 (ZR-75-1; zr-75-1): 0.00463 ng/mL (≈ 0.00526 nM); IC50 (DLD-1): 0.0149 ng/mL (≈ 0.0169 nM); Inhibition (Homo sapiens [5]): 77%; IC50 [6]: 0.816 ng/mL (≈ 0.928 nM); IC50 [7]: 0.00349 ng/mL (≈ 0.00397 nM); IC50 (A2780; a2780): 0.000397 ng/mL (≈ 0.000451 nM)
Cc1c[nH]c2c(O)cc3c(c12)[C@H](CCl)CN3C(=O)c1cc2cc(NC(=O)Nc3ccc4[nH]c(C(=O)N5C[C@@H](CCl)c6c5cc(O)c5[nH]cc(C)c65)cc4c3)ccc2[nH]1 [BIZELESIN]	8.4		-3	90	Inhibition (Homo sapiens [4]): 53%; Inhibition (Homo sapiens [8]): 56%
CO[C@@]12[C@H](COC(N)=O)C3=C(C(=O)C(C)=C(N)C3=O)N1C[C@@H]1N[C@@H]12 [MITOMYCIN]					Inhibition (Homo sapiens [9]): 65%
COC(=O)c1c(C(F)(F)F)[nH]c2c(O)cc3c(c12)[C@H](CCl)CN3C(=O)/C=C/c1c2ccccc2c(/C=C/C(=O)N2C[C@@H](CCl)c3c2cc(O)c2[nH]c(C(F)(F)F)c(C(=O)OC)c32)c2ccccc12		1.51 (≈ 1.54 nM)	-18	75	
COC(=O)c1c(C(F)(F)F)[nH]c2c(O)cc3c(c12)[C@H](CCl)CN3C(=O)/C=C/c1cccc(-c2ccc(-c3cccc(/C=C/C(=O)N4C[C@@H](CCl)c5c4cc(O)c4[nH]c(C(F)(F)F)c(C(=O)OC)c54)c3)cc2)c1		> 100			
COC(=O)c1c(C(F)(F)F)[nH]c2c(O)cc3c(c12)[C@H](CCl)CN3C(=O)/C=C/c1cc(OC)c(/C=C/C(=O)N2C[C@@H](CCl)c3c2cc(O)c2[nH]c(C(F)(F)F)c(C(=O)OC)c32)cc1OC	>6.5	9.71 (≈ 10.3 nM)	3	81	
COC(=O)c1c(C(F)(F)F)[nH]c2c(O)cc3c(c12)[C@H](CCl)CN3C(=O)/C=C/c1cccc(/C=C/C(=O)N2C[C@@H](CCl)c3c2cc(O)c2[nH]c(C(F)(F)F)c(C(=O)OC)c32)c1		54.6 (≈ 62.1 nM)	-5	91	
COC(=O)c1c(C(F)(F)F)[nH]c2c(O)cc3c(c12)[C@H](CCl)CN3C(=O)/C=C/c1ccc(/C=C/C(=O)N2C[C@@H](CCl)c3c2cc(O)c2[nH]c(C(F)(F)F)c(C(=O)OC)c32)c2cc3ccccc3cc12	3.5	3.25 (≈ 3.32 nM)	-6	82	
COC(=O)c1c(C(F)(F)F)[nH]c2c(O)cc3c(c12)[C@H](CCl)CN3C(=O)/C=C/c1ccc(/C=C/C(=O)N2C[C@@H](CCl)c3c2cc(O)c2[nH]c(C(F)(F)F)c(C(=O)OC)c32)c2c1OCO2	13.3	0.00595 (≈ 0.00644 nM)	-2	90	
COc1cccc2c1C(=O)c1c(O)c3c(c(O)c1C2=O)C[C@@](O)(C(=O)CO)C[C@@H]3O[C@H]1C[C@H](N)[C@H](O)[C@H](C)O1 [DOXORUBICIN]					IC50 (SBC-3; Homo sapiens, SBC-3, read-out: IC50): 11.2 ng/mL (≈ 20.6 nM); IC50 (ZR-75-1; Homo sapiens, ZR-75-1, read-out: IC50): 6.39 ng/mL (≈ 11.8 nM); IC50 (DLD-1): 136 ng/mL (≈ 250 nM); IC50 [6]: 905 ng/mL (≈ 1670 nM); IC50 [7]: 129 ng/mL (≈ 237 nM); IC50 (A2780; Homo sapiens, A2780, read-out: IC50): 12.1 ng/mL (≈ 22.3 nM)
CCc1c(/C=C/C(=O)N2C[C@@H](CCl)c3c2cc(O)c2[nH]c(C(F)(F)F)c(C(=O)OC)c32)ccc(/C=C/C(=O)N2C[C@@H](CCl)c3c2cc(O)c2[nH]c(C(F)(F)F)c(C(=O)OC)c32)c1CC					IC50 (HeLa; hela): 0.00138 ng/mL (≈ 0.00147 nM)
COC(=O)c1c(C(F)(F)F)[nH]c2c(O)cc3c(c12)[C@H](CCl)CN3C(=O)/C=C/c1ccc(-c2ccc(/C=C/C(=O)N3C[C@@H](CCl)c4c3cc(O)c3[nH]c(C(F)(F)F)c(C(=O)OC)c43)cc2)cc1	3.7	0.141 (≈ 0.148 nM)	4	83	
COC(=O)c1c(C(F)(F)F)[nH]c2c(O)cc3c(c12)[C@H](CCl)CN3C(=O)/C=C/c1ccccc1/C=C/C(=O)N1C[C@@H](CCl)c2c1cc(O)c1[nH]c(C(F)(F)F)c(C(=O)OC)c21		87.6 (≈ 99.6 nM)	-6	70	
COC(=O)c1c(C(F)(F)F)[nH]c2c(O)cc3c(c12)[C@H](CCl)CN3C(=O)/C=C/c1ccc(/C=C/C(=O)N2C[C@@H](CCl)c3c2cc(O)c2[nH]c(C(F)(F)F)c(C(=O)OC)c32)c(OC)c1OC	4.6		-1	89	IC50 (HeLa; hela): 0.00158 ng/mL (≈ 0.00168 nM)
COC(=O)c1c(C(F)(F)F)[nH]c2c(O)cc3c(c12)[C@H](CCl)CN3C(=O)/C=C/c1ccc(/C=C/C(=O)N2C[C@@H](CCl)c3c2cc(O)c2[nH]c(C(F)(F)F)c(C(=O)OC)c32)c2c1C(=O)c1ccccc1C2=O	6.6	0.523 (≈ 0.518 nM)	-4	84	
COC(=O)c1c(C(F)(F)F)[nH]c2c(O)cc3c(c12)[C@H](CCl)CN3C(=O)c1cc2cc(-c3ccc4[nH]c(C(=O)N5C[C@@H](CCl)c6c5cc(O)c5[nH]c(C(F)(F)F)c(C(=O)OC)c65)cc4c3)ccc2[nH]1	3.3		1	84	IC50 (HeLa; hela): 0.0049 ng/mL (≈ 0.00499 nM)
COC(=O)c1c(C(F)(F)F)[nH]c2c(O)cc3c(c12)[C@H](CCl)CN3C(=O)/C=C/c1ccc(-c2ccc(/C=C/C(=O)N3C[C@@H](CCl)c4c3cc(O)c3[nH]c(C(F)(F)F)c(C(=O)OC)c43)cn2)nc1	3.6	0.0198 (≈ 0.0207 nM)	4	88	
COC(=O)c1c(C(F)(F)F)[nH]c2c(O)cc3c(c12)[C@H](CCl)CN3C(=O)/C=C/c1ccc(/C=C/C(=O)N2C[C@@H](CCl)c3c2cc(O)c2[nH]c(C(F)(F)F)c(C(=O)OC)c32)c2c1OCCO2	9		3	91	IC50 (HeLa; hela): 0.00276 ng/mL (≈ 0.00294 nM)
